High-throughput results (PubChem)
Shown are actives, neighbours in structure and some others; about 2.2% of the full set was active somewhere.
C8 TRAIL sens = sensitizes caspase-8 expressing cells to TRAIL. NB7+C8 cells + TRAIL, ATPlite viability luminescence. inhibition (viability loss, TRAIL sensitization), % at 10 µM. 1% of 360,000 active. AID 624354;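 active means compounds causing at least 50% loss of cell viability in the single-dose screen, relative to plate controls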
PPC-1+TRAIL kill = PPC-1 cancer cell killing with TRAIL present | PPC-1 cells + TRAIL, ATPLite viability luminescence | 0.41% of 220,000 active | cell killing (% activity), % at 4 µM or 5 µM;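 active means cell killing above 50% in the first pass at 4 µM, then a duplicate retest at 5 µM averaging 50% or more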;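 further: plate controls were cells with TRAIL plus DMSO for no effect and medium-only wells lacking cells for full effect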
APP 5'UTR act = activates APP 5'UTR luciferase reporter | SH-SY5Y APP 5'UTR luciferase reporter, luminescence; zero percent = DMSO vehicle wells | activation, % at 2 µM | 1% of 190,000 active;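 active means activation above a set limit, based on mean plus 3 SD of controls, cut at about 140% in these data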
NF-kB neuron act = NF-kB expression increase, human neuronal cells; fold change at 12.5 µM; 1.6% of 190,000 active; NF-kB reporter expression; stronger effect = higher value; in the data active means fold change above about 3.3
FLuc act counter = firefly luciferase counter-screen for stimulation assays | P08659 | ATPlite luciferase biochemical, luminescence, 10 min; 0 = ATP-free wells, 1 = DMSO control | activation factor at 10 µM | 200,000 tested, under 10 active | AID 1027;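 active means luciferase activation factor, scaled between plate controls, of at least 2 with compound at 10 µM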
Target sequence (P08659 whole entry, looked up): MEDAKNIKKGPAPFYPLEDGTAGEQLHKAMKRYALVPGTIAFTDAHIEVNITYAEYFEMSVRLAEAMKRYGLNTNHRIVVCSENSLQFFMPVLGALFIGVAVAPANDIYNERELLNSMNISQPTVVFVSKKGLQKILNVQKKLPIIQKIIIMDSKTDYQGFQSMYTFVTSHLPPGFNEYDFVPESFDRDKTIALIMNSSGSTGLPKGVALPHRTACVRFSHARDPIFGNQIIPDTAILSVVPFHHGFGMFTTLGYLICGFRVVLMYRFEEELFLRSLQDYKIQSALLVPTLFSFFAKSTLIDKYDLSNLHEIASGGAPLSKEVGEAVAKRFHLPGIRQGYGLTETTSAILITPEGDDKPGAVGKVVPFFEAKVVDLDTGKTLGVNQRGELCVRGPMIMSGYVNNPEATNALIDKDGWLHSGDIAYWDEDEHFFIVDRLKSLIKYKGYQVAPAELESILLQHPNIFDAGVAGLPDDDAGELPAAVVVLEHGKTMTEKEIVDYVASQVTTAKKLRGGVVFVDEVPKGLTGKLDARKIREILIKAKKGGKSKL
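System: cell-free luciferase reagent; medium: PBS as buffer for the ATP substrate; doses: test compounds dosed from 2 mM stocks in 100% DMSO; incubation: 10 min, room temperature; measured by: luminescence from luciferase reaction; read-out: luciferase activation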
FLuc inh counter = Photinus pyralis luciferase inhibition counter-screen; ATPLite firefly luciferase biochemical luminescence, 10 min; inhibition, % at 10 µM; 1.5% of 200,000 active; AID 1006;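 active means inhibition above about 50% when tested at 10 µM, limit read from the data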
PPC1 cytotox = kills PPC-1 cells; PPC-1 viability, ATPlite luminescence, overnight; 50% of 1,200 active; AID 1447; shares compounds with PPC-1+TRAIL kill; cytotoxicity, % at 5 µM;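 active means reconfirmed compounds whose average cytotoxicity reaches 50% or more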;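 further: 0% = DMSO-treated cells and 100% = wells holding medium but no cells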
* marks the source's active call; other numbers are inactive results; x = no result given.

SMILES	C8 TRAIL sens	PPC-1+TRAIL kill	APP 5'UTR act	NF-kB neuron act	FLuc act counter	FLuc inh counter	PPC1 cytotox
O=C(NCCNCCO)c1c(O)c2cccc3c2n(c1=O)CCC3	11	12	1	0.54	1	-1	10
CCOc1ccc(C(=O)Nc2cc(C)on2)cc1	64*	47	109	3.6*	0.3	74*	50*
O=C(COc1ccc(S(=O)(=O)NC2CCCCC2)cc1)NCC1CCCO1 (stereo unspecified)	-8	9	-3	0.96	1.1	-6	2
Cc1ccc2sc(NC(=O)CSc3nc(C)cc(C)c3C#N)nc2c1	70*	65*	94	6.5*	0.9	13	62*
CCN(C[C@H]1N[C@@](CC)(C(=O)OC)[C@H]2C(=O)N(Cc3ccccc3)C(=O)[C@@H]12)C(=O)COc1ccccc1	-6	x	x	x	x	x	x
Cc1sc(=NC(=O)c2ccco2)n(C)c1-c1ccccc1	78*	76*	131	5.1*	0.1	91*	74*
COc1cc(OC)c(NC(=O)c2ccc3c(SCC(=O)O)c4c(nc3c2)CCCC4)cc1Cl	-5	2	2	1.1	1	-2	x
Cc1ccccc1Cn1ccc(NC(=O)CCSc2nc(-c3ccco3)cc(C(F)(F)F)n2)n1	10	-2	13	0.83	1	-5	1
O=C(c1ccco1)N1CCN(C(=O)c2ccc(CS(=O)c3ccc(Br)cc3)o2)CC1 (stereo unspecified)	-4	x	x	x	x	x	x
CCCCCCN1C=CC(=C2C(=O)c3ccccc3C2=O)C=C1	92*	81*	48	1.3	0.1	94*	80*
CCOc1ccc(-c2cn3ccccc3n2)cc1	84*	91*	207*	4.8*	0	97*	89*
Cn1c(COc2ccccc2O)[n+](C)c2ccccc21	-2	x	x	x	x	x	x
CCOC(=O)c1ccc(N2C(=O)[C@@H](c3ccccc3)[C@H]2c2ccccc2)cc1	22	x	x	x	x	x	x
CCn1c(-c2ccco2)nc2ccccc21	9	19	13	1.1	0.8	23	19
N#CC1(NC(=O)CSc2nnc3n2CCCCC3)CCCCC1	-5	x	x	x	x	x	x
C=CCn1c(C)cc(C(=O)Cn2nc(C(=O)O)c3ccccc3c2=O)c1C	78*	47	105	0.92	0.1	92*	38
N#Cc1c(N)[nH]c(C(=O)c2ccccc2)c1-c1ccc(Cl)cc1	1	x	x	x	x	x	x
O=C1c2cccc3c([N+](=O)[O-])ccc(c23)C(=O)N1CCc1ccccn1	44	24	x	x	x	x	12
Cc1cc2c3c(ccc(C)c3n1)N=CN2c1ccccc1	16	13	12	1.3	1.1	-6	10
COc1ccc(C(=O)COC(=O)c2cccs2)cc1	-4	x	x	x	x	x	x
C/C(=N\NC(=O)c1ccccc1O)c1cccs1	70*	58*	107	3.6*	0.1	92*	54*
CCOC(=O)Nc1ccc(S(=O)(=O)NCCCN2CCOCC2)cc1	-1	9	-2	1	1.1	-6	6
Nc1[nH]n(-c2ccccc2)c(=O)c1N=Nc1ccc2c(c1)OCCO2	55*	45	167*	1.2	0.2	76*	42
CCc1nc2ccccc2c(C(=O)OCC(=O)Nc2ccc(S(=O)(=O)N3CCOCC3)cc2)c1C	13	-1	-5	0.46	1.1	-10	x
COCCSc1ccccc1C(=O)NCc1ccc(S(N)(=O)=O)cc1	4	6	-12	0.9	1	-2	7
SMILES	C8 TRAIL sens	PPC-1+TRAIL kill	APP 5'UTR act	NF-kB neuron act	FLuc act counter	FLuc inh counter	PPC1 cytotox
C=CCN1C(=O)S/C(=C\c2ccc(N3CCOCC3)cc2C)C1=O	30	31	-1	0.93	0.8	15	x
COC(=O)c1ccc(Nc2nc(C)cc(=O)[nH]2)cc1	-4	3	11	1.1	1	0	15
COc1ccccc1-c1nnc(NC(=O)CSc2nncn2C)s1	83*	77*	10	2	0.1	94*	68*
CN1CCCC(C)(C(=O)Nc2cccc(Oc3ccccc3)c2)C1 (stereo unspecified)	17	x	x	x	x	x	x
N/C(=N\OCc1ccc([N+](=O)[O-])cc1)c1ccccn1	x	86*	34	1.6	0	96*	85*
Cc1nonc1C(=O)N/N=C/c1ccc(O)c(O)c1	15	7	-1	0.99	1	4	x
CC(C)C(NC(=O)C(Cc1ccccc1)NC(=O)OCc1ccccc1)C(=O)O (stereo unspecified)	-2	3	8	1.2	1.1	-5	x
COc1ccc(-c2nc3ccccc3[nH]2)cc1	79*	78*	185*	5*	0.1	93*	77*
Cc1ccc(S(=O)(=O)N2CCCCC2)cc1NC(=O)C1CC1	2	x	x	x	x	x	x
Cc1noc(C)c1NC(=O)Nc1ccc2c(c1)C(=O)N([C@H](C)CO)C[C@H](C)[C@@H](CN(C)S(=O)(=O)c1ccccc1)O2	-10	x	x	x	x	x	x
Cc1ccc(C(c2nc3ccccc3[nH]2)n2c(-c3ccccc3)nc3ccccc32)cc1 (stereo unspecified)	23	x	x	x	x	x	x
O=C(N/N=C/c1cccc([N+](=O)[O-])c1)c1cc(-c2ccccc2)nc2ccccc12	21	24	6	1.1	1.1	-10	x
O=S(=O)(NCCSc1ccccc1)c1ccc(F)cc1	-5	-2	8	1	1	-1	-3
O=[N+]([O-])c1cc(/C=N/NC(=S)Nc2ccccc2Cl)ccc1Cl	0	37	-2	1.6	1.1	-7	28
COc1ccc(Cl)cc1-c1nc(SCC(=O)N(C)CCC#N)n[nH]1	-5	-10	-7	1	1	-4	-10
CN(C(=O)CN1C(=O)S/C(=C\c2ccc(Cl)cc2)C1=O)C1CCS(=O)(=O)C1 (stereo unspecified)	-14	x	x	x	x	x	x
Cc1cccc(CSc2nc3ccccc3c(=O)n2C)c1	15	x	x	x	x	x	x
c1ccc(-n2nnc3c(N4CCOCC4)ncnc32)cc1	66*	44	148*	2.5	0.2	84*	46
CC[C@H](C)[C@@H](CNC)NC[C@@H](Cc1ccc(O)cc1)NCC(C)(C)C	5	x	x	x	x	x	x
CCNC(=S)N/N=C/c1cc(C)n(-c2ccc(Cl)cc2)c1C	7	19	20	1	0.9	8	x
COC(=O)C1=C(C)N(CC(C)C)C(=O)C1	1	13	-2	1.1	1	1	13
O/N=C/c1cc(Br)cc(Br)c1OCc1ccccc1	9	27	-4	1.2	1.1	-10	x
CCOc1ccc(/C=N/n2c(COc3ccccc3)n[nH]c2=S)cc1OC	-3	x	x	x	x	x	x
CCOC(=O)c1cnc(Nc2nc3ccccc3o2)nc1CN1CCN(c2ccccc2)CC1	x	x	17	x	x	x	x
O=C(CSc1nnc(-c2cccs2)o1)NCC1CN(Cc2ccccc2)CCO1 (stereo unspecified)	-14	1	8	1.4	1	-1	7
COc1ccccc1NC(=S)NC(=O)c1ccc(Cn2cc(Br)cn2)cc1	9	23	15	1.6	1	-1	x
CCCC(=O)N1CCCC(c2cc(C(=O)NCc3ccccc3)no2)C1 (stereo unspecified)	-4	x	x	x	x	x	x
COC(=O)[C@H](CCSC)NC(=O)N1CCC(C)CC1	-12	-5	-8	1.3	1	-4	-2
